Assay: Toxicity liver stage against HepG2, at 10uM
Assay type: cell-based
Parameters: test concentration 10 uM, cell line HepG2-A16-CD81EGFP
Conditions: human, HepG2-A16-CD81EGFP cells; read-out: INHIBITION
In short: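 Uninfected HepG2-A16-CD81EGFP cells, 3 × 10^3 per well, 1536-well, plated on prespotted compound at 10 μM final, parasite-free screening media added to match infected plates; puromycin 10 μM positive, DMSO 0.5% negative; run in parallel with 48 h PbLuc assay at 37 °C, 5% CO2; viability by CellTiter-Glo luminescence, normalized to controls.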

Row | SMILES | cytotoxicity at 10 µM [%]
1 | CN1CCC(NC(=O)Nc2ccc(Br)c(F)c2)C1=O (stereo unspecified) | -147
2 | Cc1cccc(N2N=C(C(=O)NC(C)CCc3ccco3)CCC2=O)c1 (stereo unspecified) | -10.1
3 | CC(C)CCN(C(=O)c1cccc(NC(N)=O)c1)C1CC1 | -6.46
4 | CC(SCCS(C)(=O)=O)c1nc(Cc2ccc(F)cc2)no1 (stereo unspecified) | 4.6
5 | CCOC(=O)C(CO)NC(=O)CCc1cccc(OC2CCCC2)c1 (stereo unspecified) | -7.08
6 | COCCC(Cc1cccc(Br)c1)C(=O)NCC(N)=O (stereo unspecified) | 9.74
7 | CC(C)N(Cc1ccccn1)C(=O)CN(C)C(=O)c1cccs1 | 2.31
8 | CC(C)c1nc(C2CCCN2CCOCC2CC2)no1 (stereo unspecified) | 1.8
9 | Cc1csc(N2CCCN(Cc3ccn(C)c(=O)c3)CC2)n1 | 12.8
10 | CSC(CNS(C)(=O)=O)c1cccc(Cl)c1 (stereo unspecified) | 6.27
11 | O=S(=O)(C1CC1)N1CCc2c(CN3CCOCC3)cncc2C1 | -0.514
12 | c1cnc(N2CCc3onc(CN4CCOCC4)c3C2)cn1 | 14.1
13 | CC(=O)N1CCC2(CC1)CN(C(C)C)c1ccc(F)cc12 | -110
14 | Cc1nc(CN2CCCCC2CCc2ccc(O)cc2)co1 (stereo unspecified) | 2.72
15 | CCN(CC)C(=O)C1CCC(=O)N(CCc2cccc(F)c2)C1 (stereo unspecified) | -4.92
16 | c1ccc(Cc2noc(-c3ccc(NCC4COCCO4)nc3)n2)cc1 (stereo unspecified) | 6.42
17 | CC(C)c1nccc(C2CC(=O)Nc3n[nH]c(C4CCC4)c32)n1 (stereo unspecified) | -14.6
18 | Cc1ccccc1N1CCN(C(=O)c2cnn(C(C)C)c2)C(C)C1 (stereo unspecified) | 1.48
19 | CN1CC2(CCN(C(=O)c3cccc(-n4cccn4)c3)CC2)OC1=O | 4.5

Row | SMILES | cytotoxicity at 10 µM [%]
20 | COc1ccc(CN2C[C@@H](CN(C)CCO)[C@@H](CO)C2)cc1Cl | -5.88
21 | COc1ccccc1CN(Cc1cccnc1)Cc1c[nH]c(C)n1 | 6.43
22 | Cc1cc(CNC(=O)c2ccc(C(C)N3CCCCC3)o2)[nH]n1 (stereo unspecified) | -12.6
23 | Cc1nccn1CCC1CCN(C2CCC3(CCNCC3)CC2)CC1 | -1.43
24 | CN(Cc1nc(CC2CC2)no1)CC1Cc2ccccc2O1 (stereo unspecified) | -2.53
25 | COCC1CCCCN1Cc1nc(-c2ccoc2)oc1C (stereo unspecified) | 1.93
26 | CC1CCCCN1CCN(C)C(=O)c1cc(CN2CCC(O)CC2)on1 (stereo unspecified) | 1.14
27 | COCc1cc(NCc2ccccc2OC)ncn1 | 7.69
28 | Cc1cc2[nH]c(=O)oc2cc1S(=O)(=O)N1CCC(N2CCCC2=O)CC1 | 1.54
29 | COc1cccc(C(=O)N(C)C(C)c2c(C)n[nH]c2C)c1OC (stereo unspecified) | -2.8
30 | CC(C)c1nc(CN(C)C(=O)CCNC(=O)c2ccccc2F)no1 | 4.66
31 | CCn1ncnc1C(C)NC(=O)COc1ccc(Cl)cc1Cl (stereo unspecified) | 2.8
32 | CCC(C(=O)NCc1ccccn1)N(c1cccc(C)c1)S(C)(=O)=O (stereo unspecified) | 0.383
33 | COc1cccc(CNCc2c(C(C)C)nn(C)c2N(C)C)c1 | -7.36
34 | Cc1cc(C)n(CC2CN(Cc3ccccn3)CCO2)n1 (stereo unspecified) | -3.89
35 | Cc1ccc(C(=O)NCc2cccnc2N(C)C)o1 | -6.86
36 | CN(Cc1cc(-c2ccccc2)no1)C1CCCN(c2cccnn2)C1 (stereo unspecified) | -10.2
37 | COCC(=O)N1CCN(Cc2coc(-c3cccc(F)c3)n2)CC1 | -7.16
38 | Cn1cc(C2CCCN2C(=O)c2ccc(Br)o2)cn1 (stereo unspecified) | -3.32

Row | SMILES | cytotoxicity at 10 µM [%]
39 | Cc1cc(C)n(C2CCCN(C(=O)COCC(F)(F)F)C2)n1 (stereo unspecified) | -4.3
40 | Cc1nc2cc(-c3nccn3C)nn2c(N2CCC(O)CC2)c1C | -3.31
41 | CN(C)C(=O)N1Cc2ccccc2C2(CCNCC2)C1 | 1.26
42 | N#Cc1ccc(N2CCC3(CCCN(c4ccccn4)C3)C2)nc1 (stereo unspecified) | 15.6
43 | Fc1cccnc1N1CCOCC2(CCCN(c3nncs3)C2)C1 (stereo unspecified) | 3.44
44 | COc1ncccc1CN1C[C@@H]2COC[C@]2(COCC2CC2)C1 | 5.37
45 | Cc1cnc2n1CCN(C)C21CCN(CC2CC2)CC1 | 7.34
46 | CCN1CCC2(CC1)CC(NC(=O)N(C)C)c1cc(C)ccc12 (stereo unspecified) | -13.1
47 | O=C(c1ccco1)N1CCN2C[C@H](OCc3cccnc3)C[C@H]2C1 | -77
48 | O=C1NC2(CCN(Cc3ccsc3)CC2)CC1c1ccncc1 (stereo unspecified) | 4.93
49 | CN(C)[C@@H]1CN(C(=O)Cc2ccsc2)[C@@H]2CCCO[C@H]12 | 3.08
50 | O=C1COC2(COCCN(Cc3ccsc3)C2)CN1c1ccoc1 (stereo unspecified) | -73.5
51 | O=C1[C@@H]2CCN(Cc3ccoc3)C[C@@H]2OCCN1Cc1cccnc1 | -0.671
52 | CCN1CCOCC2(CCCN(C(=O)c3conc3C)C2)C1 (stereo unspecified) | 2.82
53 | CCOCC(=O)N1CCC2(CC1)COCCN2CCOC | 8.37
54 | COCCOCC1(CNCc2cccc(OC)c2)C[C@@H](O)[C@@H](O)C1 (stereo partly specified) | 0.994
55 | CN(C)C(=O)N1C[C@H]2CC[C@@H](C1)N(C(=O)c1c(Cl)cccc1Cl)C2 | 7.2
56 | O=C1CCCC2=Nc3nonc3NC(c3ccccc3Cl)C12 (stereo unspecified) | 18.5

Source: ChEMBL document CHEMBL4513216, “Probing the Open Global Health Chemical Diversity Library for Multistage-Active Starting Points for Next-Generation Antimalarials” (ACS Infect Dis, 2020)
